In general, IC50 refers to the concentration that inhibits the measured activity by half.

Consider 16 compounds from ChEMBL document CHEMBL1139980, “Identification of 1-isopropylsulfonyl-2-amine benzimidazoles as a new class of inhibitors of hepatitis B virus” (Eur J Med Chem, 2007).

A short description of assay [1]: Selectivity index, ratio of CC50 for HepG2.2.15 cells to IC50 for HBV. The class given is functional. Summed up: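 The index was calculated as CC50 divided by IC50. CC50 came from an 8-day MTT assay in HepG2.2.15 cells, and IC50 from fluorescent-PCR quantification of HBV DNA after treatment of confluent HepG2.2.15 cultures.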
The test system of another assay is Hepatitis B virus. The experiment in a line: Inhibition of cytoplasmic HBV DNA synthesis in HepG2.2.15 cells after 8 days. The class given is functional, organism-based. The settings on record: for IC50: HepG2.2.15, 192 h. Summed up:
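Confluent HepG2.2.15 cultures were treated with various doses. A 50 µL supernatant sample was added to extraction buffer, boiled for 10 min and centrifuged for 5 min, and aliquots were run in fluorescent PCR with HBV-specific primers and probe. IC50 was taken as the concentration giving 50% inhibition of cytoplasmic HBV DNA synthesis.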

Calls of active or inactive are those of the source. The rule behind the calls is not given here.

Take `CC(C)S(=O)(=O)n1c(N)nc2cc(NC(=O)c3ccc(F)cc3)ccc21`: in assay [1], the “Ratio CC50/IC50” value is recorded as 9. Moreover, the midpoint of inhibition with Hepatitis B virus, the IC50, lay at 3700 nM.

Take `Cc1ccc(S(=O)(=O)Nc2ccc3nc(N)n(S(=O)(=O)C(C)C)c3c2)cc1`: in assay [1], the “Ratio CC50/IC50” value was 17. The compound further yielded an IC50 with Hepatitis B virus of 4800 nM.

On to `Cc1ccc(S(=O)(=O)Nc2ccc3c(c2)nc(N)n3S(=O)(=O)C(C)C)cc1`, for which, in assay [1], the “Ratio CC50/IC50” value was found to be 9. Besides, the IC50 in the assay on Hepatitis B virus is 16000 nM.

Regarding `CC(C)S(=O)(=O)n1c(N)nc2ccc(NCc3ccccc3)cc21`, in the assay on Hepatitis B virus, the result was inactive.

As to `Nc1ncnc2c1ncn2CCOCP(=O)(O)O` [ADEFOVIR], the “Ratio CC50/IC50” value in assay [1] worked out at 34. Also, in the assay with Hepatitis B virus, the IC50 amounted to 1700 nM.

For the compound `CC(C)S(=O)(=O)n1c(N)nc2ccc(NS(=O)(=O)c3ccccc3)cc21`, in assay [1], the “Ratio CC50/IC50” value was found to be 41. This compound gave an IC50 in the assay on Hepatitis B virus of 1500 nM.

As to `COc1cccc(CN(Cc2cccc(OC)c2)c2ccc3nc(N)n(S(=O)(=O)C(C)C)c3c2)c1`, in assay [1], the “Ratio CC50/IC50” value is reported as 123. Moreover, the IC50 in the assay on Hepatitis B virus worked out at 700 nM.

For `CC(C)S(=O)(=O)n1c(N)nc2ccc(NC(=O)c3ccccc3)cc21`, the “Ratio CC50/IC50” value in assay [1] was over 15. In the assay with Hepatitis B virus, the IC50 was found to be 33700 nM.

`CC(C)S(=O)(=O)n1c(N)nc2ccc(NC(=O)c3ccccc3Cl)cc21`: in assay [1], the “Ratio CC50/IC50” value is given as 107. In the assay with Hepatitis B virus, half-maximal inhibition (IC50) required 820 nM.

As to `CC(C)S(=O)(=O)n1c(N)nc2ccc(NC(=O)c3ccccc3F)cc21`, the “Ratio CC50/IC50” value in assay [1] amounted to 51. Moreover, in the assay with Hepatitis B virus, the IC50 was determined as 940 nM.

In the case of `CC(C)S(=O)(=O)n1c(N)nc2ccc(NS(=O)(=O)c3cccc([N+](=O)[O-])c3)cc21`, the “Ratio CC50/IC50” value in assay [1] is 5. The IC50 in the assay with Hepatitis B virus amounted to 10500 nM.

As for `Cc1ccc(C(=O)Nc2ccc3nc(N)n(S(=O)(=O)C(C)C)c3c2)cc1`, the “Ratio CC50/IC50” value in assay [1] is listed as over 119. This compound also returned an IC50 with Hepatitis B virus of 4200 nM.

In the case of `CC(C)S(=O)(=O)n1c(N)nc2cc(NC(=O)c3ccccc3)ccc21`, the “Ratio CC50/IC50” value in assay [1] is reported as over 250. This compound also displayed an IC50 in the assay on Hepatitis B virus of 2000 nM.

Consider `CC(C)S(=O)(=O)n1c(N)nc2ccc(NC(=O)c3c(F)cccc3F)cc21`, for which, in assay [1], the “Ratio CC50/IC50” value is reported as 274. The same compound gave an IC50 with Hepatitis B virus of 700 nM.

With `CC(C)S(=O)(=O)n1c(N)nc2ccc(NC(=O)c3ccc(F)cc3)cc21`, the “Ratio CC50/IC50” value in assay [1] is on record as 56. In the assay on Hepatitis B virus, the IC50 was determined as 1200 nM.

As to `Nc1ccn([C@@H]2CS[C@H](CO)O2)c(=O)n1` [LAMIVUDINE], the “Ratio CC50/IC50” value in assay [1] was over 2632.
